Bioassay records as filed in PubChem BioAssay.
MEKK2wt PB1 HTS = raises or lowers MEK5 binding to wildtype human MEKK2 PB1 domain | bead flow cytometry, Alexa488-MEK5 binding to MEKK2 WT; actives lie on both sides | binding response (% of control), % at 10 µM | Q9Y2U5 | 290,000 tested, 1.1% active | AID 1531; in the data active = binding response below about 67% or above about 130%
MEKK3 PB1 HTS = MEKK3-MEK5 PB1 interaction, increase or decrease. bead-based flow cytometry, Alexa488-MEK5 binding to MEKK3; actives lie on both sides; 0 = blocked by unlabeled MEK5, 100 = vehicle. binding response (% of control), % at 10 µM. 290,000 tested, 1.4% active;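 active = binding response more than 3 SD above or below the average of its plate-row segment, actives on both sides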;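 also: Alexa488 bead fluorescence after subtracting the streptavidin-only scavenger bead signal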
Target sequence (Q99759 whole entry, looked up): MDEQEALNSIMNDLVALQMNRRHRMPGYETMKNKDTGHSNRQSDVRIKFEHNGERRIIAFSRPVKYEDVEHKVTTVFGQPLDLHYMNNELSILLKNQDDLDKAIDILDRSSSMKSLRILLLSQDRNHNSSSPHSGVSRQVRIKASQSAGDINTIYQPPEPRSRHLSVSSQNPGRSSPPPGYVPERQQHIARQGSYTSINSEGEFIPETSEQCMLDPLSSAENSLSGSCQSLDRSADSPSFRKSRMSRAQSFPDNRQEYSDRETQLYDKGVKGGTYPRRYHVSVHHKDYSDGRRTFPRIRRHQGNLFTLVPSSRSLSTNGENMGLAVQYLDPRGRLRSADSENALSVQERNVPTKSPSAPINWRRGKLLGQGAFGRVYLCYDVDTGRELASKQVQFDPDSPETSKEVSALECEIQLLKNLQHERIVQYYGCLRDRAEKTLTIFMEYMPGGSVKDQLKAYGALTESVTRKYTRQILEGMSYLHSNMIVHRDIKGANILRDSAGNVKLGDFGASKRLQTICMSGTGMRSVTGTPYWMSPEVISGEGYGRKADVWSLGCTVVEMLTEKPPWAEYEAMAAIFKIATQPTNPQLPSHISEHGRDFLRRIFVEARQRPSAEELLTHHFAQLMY
IMP-1 inhibitor = blocks Pseudomonas aeruginosa IMP-1 metallo-beta-lactamase; 290,000 tested, 0.45% active; purified IMP-1, nitrocefin hydrolysis, epi-absorbance fluorescence; AID 1556; inhibition, % at 5.6 µM;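 active = inhibition above the mean plus 3 SD of all compounds in the same screening run, cut at about 4.5% in these data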;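 also: 0% = IMP-1 with DMSO and 100% = DMSO wells lacking enzyme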
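Assay system: purified recombinant IMP-1 beta-lactamase. Input: IMP-1 0.2 nM before substrate addition. Buffer or medium: Zinc- and detergent-supplemented HEPES buffer, pH 7.1. Schedule: 25 °C, 15 min preincubation, 25 min reaction. Signal: Epi-absorbance fluorescence, 480 nm excitation, 530 nm emission. Evaluation: percent inhibition from optical density relative to buffer-blank wells.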
VIM-2 inhibitor = blocks Pseudomonas aeruginosa VIM-2 metallo-beta-lactamase; 290,000 tested, 0.89% active; inhibition, % at 5.6 µM; purified VIM-2, nitrocefin hydrolysis, epi-absorbance fluorescence;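 active = inhibition above the mean of all tested compounds plus 3 SD, cutoff set per screening run, cut at about 7.5% in these data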;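 also: red hydrolysis product quenches plate fluorescence so inhibitors raise well fluorescence; 0% = enzyme with DMSO and 100% = DMSO without enzyme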
MEKK2 mut-MEK5 = signal of MEK5 binding to mutant human MEKK2 PB1 domain; bead flow cytometry, Alexa488-MEK5 binding to MEKK2 mutant; percent response, % at 10 µM; 290,000 tested, 0.35% active; AID 1530; in the data active = percent response above about 24%, passing the limit was not always enough
MEKK2wt confirm = raises or lowers MEK5 binding to wildtype human MEKK2, retest | shares compounds with MEKK3 PB1 HTS | bead flow cytometry, Alexa488-MEK5 binding to MEKK2 WT; actives lie on both sides | binding response (% of control), % at 10 µM | 5,900 tested, 2.4% active; in the data active = binding response below about 16% or above about 210%; inactive = in between
MEKK2mut confirm = signal of MEK5 binding to mutant human MEKK2, retest. bead flow cytometry, Alexa488-MEK5 binding to MEKK2 mutant. shares compounds with MEKK3 PB1 HTS. 5,900 tested, 2% active. percent response, % at 10 µM; in the data active = percent response mostly above about 71%, no sharp cut-off; inactive = mostly below about 38%;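 also: higher means compound restores mutant binding toward wildtype level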
MEKK3-MEK5 inh = MEKK3-MEK5 PB1 inhibition, single concentration confirmation; bead flow cytometry, Alexa488-MEK5 binding to MEKK3; stronger effect = lower value; 5,900 tested, 1.8% active; shares compounds with MEKK3 PB1 HTS; AID 1894; binding response (% of control), % at 10 µM;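 active = binding response below 72% of control, or above a set upper limit, though filed actives all read lower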;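 also: 100% = DMSO only wells and 0% = binding blocked by excess unlabeled MEK5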
Numbers without * were called inactive; / = not tested or not shown; [ ] = dose if it differs, or a comment. Most compounds without a hit are left out; they make up all but 3.4% or so of the library.

SMILES	MEKK2wt PB1 HTS	MEKK3 PB1 HTS	IMP-1 inhibitor	VIM-2 inhibitor	MEKK2 mut-MEK5	MEKK2wt confirm	MEKK2mut confirm	MEKK3-MEK5 inh
COCCNc1cc(C)nc2cc(-c3ccc(C)cc3)nn12	92	107	-1	0	-9	/	/	/
COc1cc(/C=C2\SC(=S)N(CC(=O)Nc3cccnc3)C2=O)cc(OC)c1OC	84	107	-4	-5	-1	/	/	/
CCOc1cc(N2CCOCC2)c(OCC)cc1NC(=O)CSc1nccc(C)n1	99	107	-1	-1	-5	/	/	/
O=C(Nc1cccc(S(=O)(=O)N2CCCCC2)c1)Nc1ccc(Cl)cc1Cl	141*	153*	-1	-3	3	126	10	105
CCCCn1c(-c2csc(CCC)c2)n[nH]c1=S	88	96	-3	1	-12	/	/	/
CCc1cccc(CC)c1N(COC)C(=O)Cn1nnc2ccccc21	/	/	-1	0	/	/	/	/
CCc1ccc(Nc2n[n+](-c3ccccc3)c(-c3ccc(C(=O)O)cc3)s2)cc1	99	100	-3	-3	3	/	/	/
c1ccc(OCCOc2cccc3cccnc23)cc1	109	152*	-3	-1	1	94	0	94
COc1cc(/C=c2\sc3nc(=O)c(-c4ccccc4)nn3c2=O)ccc1OCCC(C)C	97	140*	-1	-1	-1	99	1	103
Cn1c(CCN2CCCCC2)nc2cc(NC(=O)COc3ccc(Cl)cc3)ccc21	114	100	0	-3	4	/	/	/
Cc1ccc(NC(=S)N/N=C2\CC(C)(C)Oc3ccc(O)cc32)cc1	102	107	0	-1	0	/	/	/
Cc1cc(N/N=C/c2ccccc2Cl)nc(NCc2ccccc2)n1	146*	103	-3	-2	37	172	56	108
CCOC(=O)N1CCN(C(=O)CSc2nc(-c3cccc(C)c3)ns2)CC1	134*	147*	-2	-2	10	106	12	106
CCC1CCCCN1CC(O)Cn1c2ccccc2n2c(=O)cc(C)c(C#N)c12 (configuration not stated)	81	97	0	3	-2	/	/	/
Fc1ccc(NC(=S)NCc2cccnc2)cc1	56	47*[inhibitor]	-2	0	-14	103	-3	102
O=C(NC1CCCCC1)C(c1ccc(F)cc1)N(CCN1CCOCC1)C(=O)c1ccc(-c2ccccc2)[nH]1 (configuration not stated)	100	104	-3	-1	2	/	/	/
Cc1nnc(NC(=O)CSc2ncnc3c2cnn3-c2ccccc2C)s1	102	103	-2	-1	1	/	/	/
CCCCC1=C([O-])C2N=CC=CC2=[N+](c2ccccn2)C1=O (configuration not stated)	102	138*	-2	-2	0	35	-25	82
COc1ccc(S(=O)(=O)N2CC(=O)Nc3ccccc32)cc1F	110	107	-3	-4	11	/	/	/
CCCCCc1cc(=O)oc2c(C(CCN(CC)CC)c3ccc(OC)cc3)c(OC)cc(OC)c12 (configuration not stated)	182*	86	/	/	29*	167	34	97
O=C(Nc1cccc(-c2csc(Nc3ccc(Cl)cc3)n2)c1)c1cccc(C(F)(F)F)c1	96	123*	/	/	9	117	0	106
NNC(=O)[C@H]1C[C@@H]1c1ccccc1	111	152*	-4	-5	0	93	-9	89
CN(CCO)c1cc(N2CCC3(CC2)OCCO3)c2nonc2c1[N+](=O)[O-]	105	74*[inhibitor]	-4	-4	-1	98	-2	100
